Results reported in ChEMBL document CHEMBL3244108, “Potential antitumor agents. Some sulfur-substituted derivatives of alpha- and beta-2'-deoxythioguanosine” (J Med Chem, 1977).

Tests used:
L1210 [1] = test: Inhibition of DNA synthesis in mouse L1210 cells assessed as inhibition of tritiated thymidine incorporation into nucleic acids; format: functional; conditions: read-out: ED50 (the source's name)
How it was run: (§1)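 Cultured L1210 cells were labeled with tritiated thymidine (DNA) or tritiated uridine (RNA), and label incorporation into the isolated nucleic acids was measured. The ED50 is the drug concentration that inhibits this incorporation by 50%. Other details are referenced to earlier work.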

L1210 [2] = test: Antitumor activity in mouse L1210 cells allografted in mouse assessed as increase in survival time at optimal dose administered qd on days 1 to 5 of challenge relative to control; format: functional
How it was run: (§2)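 Mouse leukemia survival test run under standard National Cancer Institute protocols. T/C = (treated-animal average survival time / control-animal average survival time) × 100%. Optimum dose is expressed as mg/kg/dose. T/C data were duplicated in separate experiments except where a footnote states that confirmation was not run.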

P388 = test: Antitumor activity in mouse P388 cells allografted in mouse assessed as increase in survival time at optimal dose administered qd on days 1 to 9 of challenge relative to control; format: functional; how it was run: as §2
Mus musculus = species: Mus musculus; test: Acute toxicity in mouse; format: organism-based; conditions: in vivo
L1210 [3] = test: Inhibition of RNA synthesis in mouse L1210 cells assessed as inhibition of tritiated uridine incorporation into nucleic acids; format: functional; conditions: read-out: ED50 (the source's name); how it was run: as §1
L1210 [4] = test: Antitumor activity in mouse L1210 cells allografted in mouse assessed as increase in survival time at optimal dose administered qd on days 1 to 16 of challenge relative to control; format: functional; how it was run: as §2
L1210 [5] = test: Antitumor activity in mouse L1210 cells allografted in mouse assessed as increase in survival time at optimal dose administered as single dose relative to control; format: functional; how it was run: as §2
L1210 [6] = test: Antitumor activity in mouse L1210 cells allografted in mouse assessed as increase in survival time at 400 mg/kg administered as single dose relative to control; format: functional; how it was run: as §2
L1210 [7] = test: Antitumor activity in mouse L1210 cells allografted in mouse assessed as increase in survival time at optimal dose administered qd on days 1 to 9 of challenge relative to control; format: functional; how it was run: as §2

Row | SMILES | EC50 (L1210 [1]) [µM] | T/C (L1210 [2]) [%] | T/C (P388) [%] | Activity (Mus musculus) | EC50 (L1210 [3]) [µM] | T/C (L1210 [4]) [%] | T/C (L1210 [5]) [%] | T/C (L1210 [6]) [%] | T/C (L1210 [7]) [%]
1 | Cn1cnc([N+](=O)[O-])c1Sc1nc(N)nc2c1ncn2[C@H]1C[C@H](O)[C@@H](CO)O1 | 25 | 173 | 161 | Non-toxic | 11 | – | – | – | –
2 | CSc1nc(N)nc2c1ncn2[C@H]1C[C@H](O)[C@@H](CO)O1 | 27 | 128 | – | Non-toxic | 24 | – | – | – | –
3 | Nc1nc2c(ncn2[C@@H]2C[C@H](O)[C@@H](CO)O2)c(=S)[nH]1 | > 100 | 161 | 168 | – | > 100 | 174 | – | – | –
4 | Nc1nc(SCc2ccccc2)c2ncn([C@H]3C[C@H](O)[C@@H](CO)O3)c2n1 | – | – | – | Non-toxic | – | – | 172 | 157 | –
5 | Nc1nc(SCc2ccccc2)c2ncn([C@@H]3C[C@H](O)[C@@H](CO)O3)c2n1 | – | 144 | – | Non-toxic | – | – | – | – | –
6 | CSc1nc(N)nc2c1ncn2[C@@H]1C[C@H](O)[C@@H](CO)O1 | > 100 | <125 | <125 | Non-toxic | > 100 | – | – | – | –
7 | C=CCSc1nc(N)nc2c1ncn2[C@H]1C[C@H](O)[C@@H](CO)O1 | 5.5 | 179 | 181 | Non-toxic | 3 | – | – | – | –
8 | C=CCSc1nc(N)nc2c1ncn2[C@@H]1C[C@H](O)[C@@H](CO)O1 | > 100 | <125 | <125 | Non-toxic | > 100 | – | – | – | –
9 | Cc1cccc(CSc2nc(N)nc3c2ncn3[C@H]2C[C@H](O)[C@@H](CO)O2)n1 | 64 | 153 | <125 | Non-toxic | 31 | – | – | – | –
10 | Cc1cccc(CSc2nc(N)nc3c2ncn3[C@@H]2C[C@H](O)[C@@H](CO)O2)n1 | 79 | <125 | <125 | Non-toxic | 72 | – | – | – | –
11 | Cn1cnc([N+](=O)[O-])c1Sc1nc(N)nc2c1ncn2[C@@H]1C[C@H](O)[C@@H](CO)O1 | > 100 | 137 | <125 | Non-toxic | > 100 | – | – | – | –
12 | CC(=O)OC[C@H]1O[C@@H](n2cnc3c(=S)[nH]c(N)nc32)C[C@@H]1OC(C)=O | – | 156 | 174 | – | – | – | – | – | –
13 | CC(=O)OC[C@H]1O[C@H](n2cnc3c(=S)[nH]c(N)nc32)C[C@@H]1OC(C)=O | – | <125 | – | – | – | – | – | – | –
14 | CSc1nc(NC(C)=O)nc2c1ncn2[C@H]1C[C@H](O)[C@@H](CO)O1 | – | <125 | – | Non-toxic | – | – | – | – | –
15 | Nc1nc2c(ncn2[C@H]2C[C@H](O)[C@@H](CO)O2)c(=S)[nH]1 [ATEGANOSINE] | > 100 | 219 | 138 | – | 50 | – | – | – | 208
